From ChEMBL document CHEMBL1142319, “New antitumor imidazo[2,1-b]thiazole guanylhydrazones and analogues” (2008)
The source made the active and inactive calls. No cut-off for these calls is given here.

Legend:
Cancer cell lines [1] = assay: Inhibition of human renal cancer cells; type: functional; settings: for TGI: read-out: pTGI (converted)
Procedure, shortened: (§1)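 NCI 60-cell-line panel, with results grouped by tissue subpanel. Compounds dissolved in DMSO and tested at five 10-fold dilutions, top concentration 10^-4 M. Values given as -log molar concentration for 50% growth inhibition (pGI50), total growth inhibition (pTGI) and 50% cell kill (pLC50), with subpanel means calculated.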

Leukemia cell = assay: Inhibition of human leukemia cells; type: functional; settings: for TGI: read-out: pTGI (converted); procedure, shortened: as §1
HL-60 [2] = assay: Cell cycle arrest in human HL60 cells assessed as accumulation at G2/M phase at 10 uM; type: functional
Procedure, shortened: (§2)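 HL-60 cells growing exponentially in RPMI 1640 with 10% FBS and 2 mM glutamine at 37 °C under 5% CO2. Compound was dissolved in DMSO, diluted in medium and applied for 24 h. Cells were fixed in cold 70% ethanol and stained with 50 µg/mL propidium iodide plus 10 µg/mL RNase for 30 min. DNA content was read by flow cytometry (≥10,000 cells) and the percentage of cells in each phase calculated.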

Cancer cell lines [3] = assay: Inhibition of human CNS cancer cells; type: functional; settings: for TGI: read-out: pTGI (converted); procedure, shortened: as §1
Melanoma cell = assay: Inhibition of human melanoma cells; type: functional; settings: for TGI: read-out: pTGI (converted); procedure, shortened: as §1
HL-60 [4] = assay: Cell cycle arrest in human HL60 cells assessed as accumulation at G0/G1 phase at 10 uM; type: functional; procedure, shortened: as §2
Cancer cell lines [5] = assay: Inhibition of human non-small cell lung cancer cells; type: functional; settings: for TGI: read-out: pTGI (converted); procedure, shortened: as §1
HL-60 [6] = assay: Induction of cell death in human HL60 cells at 10 uM by propidium iodide staining method; type: functional
Procedure, shortened: (§3)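 HL-60 cells in RPMI 1640 with 10% FBS and 2 mM glutamine at 37 °C, 5% CO2, exposed for 24 h to compound diluted in medium from DMSO. Cells were counterstained with propidium iodide (5 µg/mL) for plasma membrane integrity and analysed by flow cytometry. The readout is the percentage of PI-positive cells.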

Cancer cell lines [7] = assay: Inhibition of human prostate cancer cells; type: functional; settings: for TGI: read-out: pTGI (converted); procedure, shortened: as §1
HL-60 [8] = assay: Effect on cell growth in human HL60 cells assessed as cell number per mL at 10 uM; type: functional
Procedure, shortened: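 HL-60 cells grown in RPMI 1640 with 10% FBS and 2 mM glutamine at 37 °C, 5% CO2 (doubling time about 24 h). Compound was taken from a DMSO stock, diluted in medium and applied for 24 h. Growth was assessed by Coulter cell counting, reported as cells/mL.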

HL-60 [9] = assay: Cell cycle arrest in human HL60 cells assessed as accumulation at S phase at 10 uM; type: functional; procedure, shortened: as §2
Cancer cell lines [10] = assay: Inhibition of human ovarian cancer cells; type: functional; settings: for TGI: read-out: pTGI (converted); procedure, shortened: as §1
Cancer cell lines [11] = assay: Inhibition of human colon cancer cells; type: functional; settings: for TGI: read-out: pTGI (converted); procedure, shortened: as §1
Cancer cell lines [12] = assay: Inhibition of human breast cancer cells; type: functional; settings: for TGI: read-out: pTGI (converted); procedure, shortened: as §1
[13] = biological target: T1, S-adenosylmethionine decarboxylase proenzyme (Homo sapiens) (UniProt P17707); assay: Inhibition of human S-adenosyl methionine decarboxylase in HL60 cells at 1 to 100 uM; type: cell-based; settings: HL-60
T1 sequence (whole entry): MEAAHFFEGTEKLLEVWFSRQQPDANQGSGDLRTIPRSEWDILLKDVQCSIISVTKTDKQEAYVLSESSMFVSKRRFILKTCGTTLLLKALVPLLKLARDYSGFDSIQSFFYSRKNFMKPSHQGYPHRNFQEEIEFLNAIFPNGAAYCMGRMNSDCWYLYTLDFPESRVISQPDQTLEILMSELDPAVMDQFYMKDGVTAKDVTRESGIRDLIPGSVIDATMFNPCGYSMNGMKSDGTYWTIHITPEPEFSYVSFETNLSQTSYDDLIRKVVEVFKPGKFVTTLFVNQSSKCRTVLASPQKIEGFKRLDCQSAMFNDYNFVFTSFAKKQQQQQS

HL-60 [14] = assay: Increase in peroxide formation in human HL60 cells at 5 uM after 3 hrs; type: functional, cell-based
Procedure, shortened: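 Intracellular peroxides measured in HL-60 cells after 3 h at 5 µM. Cells incubated with 5 µM DCF-DA for 30 min at 37 °C, then read by flow cytometry. Mean ± SEM of triplicates.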

HL-60 [15] = assay: Disruption of mitochondrial membrane potential in human HL60 cells at 5 uM after 1 hr; type: functional, cell-based
Procedure, shortened: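 HL-60 cells exposed to 5 µM for 1 h, then loaded with 40 nM DiOC6 for 40 min at 1 × 10⁶ cells/mL, 37 °C, in the dark. Mitochondrial membrane potential read by flow cytometry. Mean ± SEM of triplicate determinations.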

HL-60 [16] = assay: Effect on cell growth in human HL60 cells assessed as cell number per mL at 2 uM; type: functional; parameters: scale not given here
Procedure, shortened: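 HL-60 cells in RPMI 1640 with 10% FBS and 2 mM glutamine, 37 °C, 5% CO2, doubling time about 24 h. Exposed 24 h to 2 µM compound diluted from DMSO into medium. Cells per mL counted with a Coulter counter.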

HL-60 [17] = assay: Cell cycle arrest in human HL60 cells assessed as accumulation at G0/G1 phase at 2 uM; type: functional
Procedure, shortened: (§4)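 HL-60 cells kept in RPMI 1640 with 10% FBS and 2 mM glutamine at 37 °C, 5% CO2. Treated 24 h at 2 µM from DMSO stock diluted in medium. Cells fixed in cold 70% ethanol and stained with propidium iodide 50 µg/mL plus RNAase 10 µg/mL for 30 min. DNA profiles read by flow cytometry on ≥10 000 cells, and phase percentages calculated.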

HL-60 [18] = assay: Induction of cell death in human HL60 cells assessed as LDH release at 5 uM after 24 hrs; type: functional, cell-based
Procedure, shortened: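 HL-60 cells exposed 24 h to 5 µM. Medium aliquots collected and LDH activity determined spectrophotometrically from NADH at 340 nm. One typical experiment shown, repeated at least twice.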

HL-60 [19] = assay: Cell cycle arrest in human HL60 cells assessed as accumulation at S phase at 2 uM; type: functional; procedure, shortened: as §4
HL-60 [20] = assay: Induction of cell death in human HL60 cells at 2 uM by propidium iodide staining method; type: functional; procedure, shortened: as §3
HL-60 [21] = assay: Induction of apoptosis in human HL60 cells assessed as caspase activity after 4 hrs; type: functional, cell-based
Procedure, shortened: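 HL-60 cells treated 4 h across a range of concentrations. DEVD-cleaving caspase (DEVDase) activity measured fluorimetrically in cell extracts. One typical experiment shown, repeated at least twice.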

HL-60 [22] = assay: Induction of apoptosis in human HL60 cells assessed as chromatin condensation at 5 uM after 3 hrs; type: functional, cell-based
Procedure, shortened: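 HL-60 cells on glass coverslips treated 3 h with 5 µM. Cells fixed in 4% paraformaldehyde in PBS and stained with Hoechst 0.1 µg/mL. Nuclear morphology (chromatin condensation, apoptotic bodies) scored by fluorescence microscopy. Experiment repeated at least twice.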

HL-60 [23] = assay: Effect on energy metabolism assessed as increase in AMP/ATP ratio in human HL60 cells at 5 uM after 3 hrs; type: functional, cell-based
Procedure, shortened: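 HL-60 cells treated 3 h with 5 µM. Adenine nucleotide levels measured and the AMP/ATP ratio calculated from them. Mean ± SEM of triplicate determinations.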

HL-60 [24] = assay: Cell cycle arrest in human HL60 cells assessed as accumulation at G2/M phase at 2 uM; type: functional; procedure, shortened: as §4

| Compound | GI50 (Cancer cell lines [1]) [µM] | TGI (Cancer cell lines [1]) [µM] | GI50 (Leukemia cell) [µM] | TGI (Leukemia cell) [µM] | GI50 (Cancer cell lines [3]) [µM] | TGI (Cancer cell lines [3]) [µM] | GI50 (Melanoma cell) [µM] | TGI (Melanoma cell) [µM] | GI50 (Cancer cell lines [5]) [µM] | TGI (Cancer cell lines [5]) [µM] | GI50 (Cancer cell lines [7]) [µM] | TGI (Cancer cell lines [7]) [µM] | GI50 (Cancer cell lines [10]) [µM] | TGI (Cancer cell lines [10]) [µM] | GI50 (Cancer cell lines [11]) [µM] | TGI (Cancer cell lines [11]) [µM] | GI50 (Cancer cell lines [12]) [µM] | TGI (Cancer cell lines [12]) [µM] | Activity [13] | Activity (HL-60 [14]) | other results |
| --- | --- | --- | --- | --- | --- | --- | --- | --- | --- | --- | --- | --- | --- | --- | --- | --- | --- | --- | --- | --- | --- |
| CC(/C=N/NC(=N)N)=N\NC(=N)N [MITOGUAZONE] | 20 | 501 | 7.94 | 631 | 20 | 251 | 39.8 | 316 | 25.1 | 316 | 100 | 1580 | 15.8 | 316 | 12.6 | 501 | 15.8 | 316 | – | – | Activity (HL-60 [2]): 15.5%; Activity (HL-60 [4]): 43.6%; Activity (HL-60 [6]): 5.2%; Activity (HL-60 [8]): 702; Activity (HL-60 [9]): 40.9% |
| COc1cc([N+](=O)[O-])c(OC)cc1-c1nc2sc(Cl)cn2c1/C=N\NC1=NCCN1 | 1.35 | 3.39 | 2.63 | – | 0.646 | 2.09 | 1.26 | 3.89 | 0.933 | 4.79 | 0.759 | 1.15 | 0.741 | 1.86 | 0.501 | 2.95 | 1.82 | 42.7 | Active | Active | Activity (HL-60 [15]): Active; Activity (HL-60 [16]): 485; Activity (HL-60 [17]): 33.1%; Activity (HL-60 [18]): Active; Activity (HL-60 [19]): 51.9%; Activity (HL-60 [20]): 22%; Activity (HL-60 [21]): Dose-dependent effect; Activity (HL-60 [22]): Active; Activity (HL-60 [23]): Active; Activity (HL-60 [24]): 15.1% |
| Cc1nn2c(/C=N/NC(=N)N)c(-c3ccc(Cl)c([N+](=O)[O-])c3)nc2s1 | 1.23 | 3.63 | 0.575 | 3.63 | 1.23 | 9.77 | 1.45 | 2.95 | 3.31 | 11.5 | 1.1 | 2.63 | 1.48 | 4.27 | 0.646 | 2.82 | 1.02 | 6.92 | Active | Active | Activity (HL-60 [15]): Active; Activity (HL-60 [16]): 410; Activity (HL-60 [17]): 29.9%; Activity (HL-60 [18]): Active; Activity (HL-60 [19]): 53.6%; Activity (HL-60 [20]): 31%; Activity (HL-60 [21]): Dose-dependent effect; Activity (HL-60 [22]): Active; Activity (HL-60 [23]): Active; Activity (HL-60 [24]): 16.5% |
